One assay has as its system Rattus norvegicus. The assay is described as follows: The compound was tested for antidepressant activity by its ability to inhibit muricidal intraperitoneally. Type of assay: functional. The settings on record: ip. Put shortly: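 Male Long-Evans rats (200–300 g), groups of five, given test drug ip as a methylcellulose suspension at an initial screening dose of 10 or 20 mg/kg. Mice were presented to the rats 30 min after dosing.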

The species entered for another assay is Mus musculus. In words: The compound was tested for antidepressant activity by its ability to reverse tetrabenazine induced ptosis in mice, perorally. Type of assay: functional. The settings on record: po. In short, it runs like this: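 Male albino CFI mice (18–22 g), groups of five, dosed po with test drug in methylcellulose suspension (initial screening dose 30 mg/kg). Tetrabenazine methanesulfonate 30 mg/kg was given ip 30 min later, and palpebral opening was scored after 30 min.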

What is called ED50 is the dose at which the effect has come halfway, by size or by number of responders. High values mean a need for a large dose, low ones an effect at a small dose. With `Clc1ccc2c(c1)Oc1cccnc1S2`, the figures for the ED50 in the assay on Rattus norvegicus and in the assay filed under Mus musculus were over 10 mg/kg and over 30 mg/kg, respectively.
As for `COc1ccc2c(c1)Oc1cccnc1S2`, the ED50 is over 10 mg/kg in the assay with Rattus norvegicus and over 30 mg/kg in the assay filed under Mus musculus.
Consider `CN(C)CCCN1c2ccccc2CCc2ccccc21` [IMIPRAMINE], for which the ED50 was determined as 20 mg/kg in the assay on Rattus norvegicus and 2 mg/kg in the assay filed under Mus musculus.
In the case of `Brc1ccc2c(c1)Oc1cccnc1S2`, the ED50 in the assay with Rattus norvegicus is over 10 mg/kg; in the assay listed under Mus musculus, over 30 mg/kg.
With `NS(=O)(=O)c1ccc2c(c1)Oc1cccnc1S2`, the ED50 in the assay with Rattus norvegicus was 8 mg/kg; in the assay filed under Mus musculus, over 30 mg/kg.
Turning to `O=S1(=O)c2ccc(NO)cc2Oc2cccnc21`, the ED50 is over 10 mg/kg in the assay with Rattus norvegicus and 2 mg/kg in the assay filed under Mus musculus.
For `O=[N+]([O-])c1ccc2c(c1)Oc1cccnc1S2(=O)=O`, the values for the ED50 in the assay with Rattus norvegicus and in the assay filed under Mus musculus were 12 mg/kg and 10 mg/kg, respectively.
Take `O=S1(=O)c2ccccc2Oc2cccnc21`: the ED50 in the assay with Rattus norvegicus was over 10 mg/kg; in the assay listed under Mus musculus, 12 mg/kg.
Turning to `O=[N+]([O-])c1ccc2c(c1)Oc1cccnc1S2`, the ED50 is 7 mg/kg with Rattus norvegicus and over 30 mg/kg in the assay filed under Mus musculus.
Take `O=S1(=O)c2ccc(Cl)cc2Oc2cccnc21`: the ED50 with Rattus norvegicus was over 10 mg/kg; in the assay filed under Mus musculus it was 18 mg/kg.
Take `COc1ccc2c(c1)Oc1cccnc1S2(=O)=O`: the ED50 is over 10 mg/kg in the assay on Rattus norvegicus and over 30 mg/kg in the assay filed under Mus musculus.
For `c1ccc2c(c1)Oc1cccnc1S2`, in that order: over 10 mg/kg and 8 mg/kg.
Take `FC(F)(F)c1ccc2c(c1)Oc1cccnc1S2`: the results for the 50% effective dose (ED50) in the assay with Rattus norvegicus and in the assay filed under Mus musculus were over 10 mg/kg and 16 mg/kg, respectively.
Consider `O=S1(=O)c2ccc(C(F)(F)F)cc2Oc2cccnc21`, for which the ED50 in the assay on Rattus norvegicus is 17 mg/kg; in the assay listed under Mus musculus, 1 mg/kg.
Regarding `O=S1(=O)c2ccc(Br)cc2Oc2cccnc21`, the median effective dose (ED50) was determined as 7 mg/kg in the assay with Rattus norvegicus and 15 mg/kg in the assay listed under Mus musculus.

Source of the values: ChEMBL document CHEMBL1121414, “Central nervous system activity of 7-substituted 1-azaphenoxathiin analogues and their oxidation products” (1980).
